Here are results for 41 compounds from ChEMBL document CHEMBL1221285, “Inhibition of interleukin-1beta converting enzyme (ICE or caspase 1) by aspartyl acyloxyalkyl ketones and aspartyl amidooxyalkyl ketones” (Bioorg Med Chem Lett, 2010).

The target in one assay is T1, Caspase-1 (Homo sapiens, UniProt P29466).
T1 sequence (P29466 whole entry): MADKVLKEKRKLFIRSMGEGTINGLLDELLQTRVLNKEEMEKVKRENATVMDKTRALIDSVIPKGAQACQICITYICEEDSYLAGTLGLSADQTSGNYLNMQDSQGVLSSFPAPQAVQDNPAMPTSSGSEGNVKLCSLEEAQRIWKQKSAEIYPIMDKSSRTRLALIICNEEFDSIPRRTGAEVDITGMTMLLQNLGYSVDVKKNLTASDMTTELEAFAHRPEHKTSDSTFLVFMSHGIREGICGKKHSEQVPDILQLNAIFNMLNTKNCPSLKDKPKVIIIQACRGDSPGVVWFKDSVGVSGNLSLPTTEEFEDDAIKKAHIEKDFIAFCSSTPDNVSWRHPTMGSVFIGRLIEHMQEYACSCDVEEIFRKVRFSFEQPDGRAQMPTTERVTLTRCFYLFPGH
In words: Inhibition of ICE. The gist of the method:
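Recombinant ICE; inhibition followed by fluorescence. Ki reported as the geometric mean of two or more experiments.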
In turn, `O=C(O)C[C@H](NC(=O)OCc1ccccc1)C(=O)COC(=O)COc1cccc2ccccc12` yielded a Ki of 1000 nM.

Turning to `CC(C)[C@H](NC(=O)OCc1ccccc1)C(=O)N[C@@H](C)C(=O)N[C@@H](CC(=O)O)C(=O)COC(=O)CC(c1ccccc1)c1ccccc1`, the IC50 was determined as 5 nM and affinity was put at a Ki of 1 nM.

`COC(=O)C[C@H]1CCC[C@H]2CC(=O)N(OCC(=O)[C@H](CC(=O)O)NC(=O)[C@H](C)NC(=O)[C@@H](NC(=O)OCc3ccccc3)C(C)C)[C@@H]12` registered an IC50 of 26 nM and a Ki of 7 nM.

With `O=C(O)C[C@H](NC(=O)OCc1ccccc1)C(=O)COC(=O)CCc1ccc2ccccc2c1`, affinity was put at a Ki of 6000 nM.

As to `CC(C)[C@H](NC(=O)OCc1ccccc1)C(=O)N[C@@H](C)C(=O)N[C@@H](CC(=O)O)C(=O)COC(=O)Cc1cccc2ccccc12`, the IC50 is 2 nM and affinity was put at a Ki of 3 nM.

In turn, `O=C(O)C[C@H](NC(=O)OCc1ccccc1)C(=O)COCCCCCc1ccccc1` had a Ki of 119000 nM.

As to `O=C(O)C[C@H](NC(=O)OCc1ccccc1)C(=O)COC(=O)Cc1cccc2scnc12`, the Ki turned out to be 2600 nM.

Turning to `Cc1ccc2ccccc2c1CC(=O)OCC(=O)[C@H](CC(=O)O)NC(=O)OCc1ccccc1`, the inhibition constant (Ki) was determined as 4400 nM.

For `O=C(O)C[C@H](NC(=O)OCc1ccccc1)C(=O)CON1C(=O)Cc2ccccc21`, the Ki amounted to 6770 nM.

`CC(C(=O)OCC(=O)[C@H](CC(=O)O)NC(=O)OCc1ccccc1)c1cccc2ccccc12` (stereo partly specified): the affinity, expressed as Ki, was 1000 nM.

The compound `O=C(O)C[C@H](NC(=O)OCc1ccccc1)C(=O)CONC(=O)CCc1cccc2ccccc12` registered a Ki of 298000 nM.

Compound `O=C(O)C[C@H](NC(=O)OCc1ccccc1)C(=O)COC(=O)Cc1ccccc1` registered an inhibition constant Ki of 8300 nM.

`O=C(O)C[C@H](NC(=O)OCc1ccccc1)C(=O)COC(=O)CCc1ccccc1` came in with an inhibition constant (Ki) of 4500 nM.

In the case of `O=C(O)C[C@H](NC(=O)OCc1ccccc1)C(=O)COC(=O)CC(c1ccccc1)c1ccccc1`, the Ki worked out at 800 nM.

Regarding `O=C(O)C[C@H](NC(=O)OCc1ccccc1)C(=O)CONC(=O)Cc1cccc2ccccc12`, the Ki turned out to be 84000 nM.

`O=C(O)C[C@H](NC(=O)OCc1ccccc1)C(=O)COC(=O)Cc1coc2ccccc12` had a Ki of 800 nM.

Compound `O=C(O)C[C@H](NC(=O)OCc1ccccc1)C(=O)COC(=O)Cc1csc2ccccc12` returned a Ki of 1200 nM.

`O=C(O)C[C@H](NC(=O)OCc1ccccc1)C(=O)CONC(=O)Cc1ccccc1`: the affinity, expressed as Ki, was 66500 nM.

The compound `O=C(O)C[C@H](NC(=O)OCc1ccccc1)C(=O)CONC(=O)CCc1ccccc1` returned a Ki of 27500 nM.

`O=C(O)C[C@H](NC(=O)OCc1ccccc1)C(=O)COC(=O)CCCc1ccccc1` gave a Ki of 16000 nM.

With `Cc1ccc(CC(=O)OCC(=O)[C@H](CC(=O)O)NC(=O)OCc2ccccc2)c2ccccc12`, the affinity corresponds to a Ki of 1300 nM.

On to `COC(=O)C[C@H]1CCC[C@H]2CC(=O)N(OCC(=O)[C@H](CC(=O)O)NC(=O)OCc3ccccc3)[C@@H]12`, for which the inhibition constant (Ki) amounted to 15000 nM.

For the compound `CC(C)[C@H](NC(=O)OCc1ccccc1)C(=O)N[C@@H](C)C(=O)N[C@@H](CC(=O)O)C(=O)CON1C(=O)C[C@@H]2CCCC[C@@H]21`, 3 nM corresponded to half-maximal inhibition (IC50) and the affinity corresponds to a Ki of 1 nM.

As for `O=C(O)C[C@H](NC(=O)OCc1ccccc1)C(=O)COC(=O)Cc1c[nH]c2ccccc12`, affinity was put at a Ki of 600 nM.

`CC(C)[C@H](NC(=O)OCc1ccccc1)C(=O)N[C@@H](C)C(=O)N[C@@H](CC(=O)O)C(=O)COC(=O)C(Cc1ccccc1)Cc1ccccc1` yielded an IC50 of 3 nM and an inhibition constant Ki of 2 nM.

As to `O=C(O)C[C@H](NC(=O)OCc1ccccc1)C(=O)COC(=O)CNc1ccccc1`, the inhibition constant Ki turned out to be 5600 nM.

`O=C(O)C[C@H](NC(=O)OCc1ccccc1)C(=O)CONC(=O)c1ccccc1` showed a Ki of 21000 nM.

For `O=C(O)C[C@H](NC(=O)OCc1ccccc1)C(=O)CON1C(=O)C[C@@H]2CCCC[C@H]21`, the Ki was found to be 17500 nM.

For `O=C(O)C[C@H](NC(=O)OCc1ccccc1)C(=O)CON1C(=O)C[C@@H]2CCCC[C@@H]21`, the Ki was determined as 9200 nM.

With `CC(C)[C@H](NC(=O)OCc1ccccc1)C(=O)N[C@@H](C)C(=O)N[C@@H](CC(=O)O)C(=O)CON1C(=O)Cc2ccccc21`, the IC50 was 3 nM and the Ki came to 2 nM.

`O=C(O)C[C@H](NC(=O)OCc1ccccc1)C(=O)COC(=O)CC(c1ccccc1)c1ccccn1` (stereo partly specified) gave a Ki of 1100 nM.

`O=C(O)C[C@H](NC(=O)OCc1ccccc1)C(=O)CON1Cc2ccccc2C1=O` returned a Ki of 14000 nM.

`O=C(O)C[C@H](NC(=O)OCc1ccccc1)C(=O)COC(=O)CSc1ccccc1` had a Ki of 1100 nM.

The compound `O=C(O)C[C@H](NC(=O)OCc1ccccc1)C(=O)CON1C(=O)C2C3C=CC(O3)C2C1=O` (stereo partly specified) displayed an inhibitory constant (Ki) of 1500 nM.

The compound `O=C(O)C[C@H](NC(=O)OCc1ccccc1)C(=O)COC(=O)Cc1cccc2ccccc12` came in with a Ki of 500 nM.

In turn, `Cc1cccc2cccc(CC(=O)OCC(=O)[C@H](CC(=O)O)NC(=O)OCc3ccccc3)c12` yielded an inhibition constant (Ki) of 8500 nM.

As for `O=C(O)C[C@H](NC(=O)OCc1ccccc1)C(=O)COC(=O)COc1ccccc1`, the Ki is 1700 nM.

For `O=C(O)C[C@H](NC(=O)OCc1ccccc1)C(=O)COC(=O)Cc1ccc2ccccc2c1`, the Ki was determined as 1300 nM.

The compound `CC(C)[C@H](NC(=O)OCc1ccccc1)C(=O)N[C@@H](C)C(=O)N[C@@H](CC(=O)O)C(=O)CCCCCc1ccccc1` showed an IC50 of 976 nM and an inhibition constant (Ki) of 134 nM.

`Cc1cccc2c(CC(=O)OCC(=O)[C@H](CC(=O)O)NC(=O)OCc3ccccc3)cccc12` returned an inhibition constant Ki of 2000 nM.

`CC(=O)N[C@@H](Cc1ccc(O)cc1)C(=O)N[C@H](C(=O)N[C@@H](C)C(=O)N[C@@H](CC(=O)O)C(=O)CCCCCc1ccccc1)C(C)C`: the IC50 was 78 nM.

The target of a further assay is T2, Caspase-1 (Homo sapiens) (UniProt P29466).
T2 sequence (whole entry): T1 sequence (P29466 whole entry)
In words: Inhibition of ICE in human PBMC. In a few lines: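 Human PBMC isolated from heparinized blood over Ficoll, washed three times in PBS, then held in RPMI 1640 with glutamine, penicillin, streptomycin and 2% human AB serum at 10^6 cells per well. Cells were stimulated overnight with LPS 10 ng/mL with or without inhibitor. Mature IL-1b in the medium was measured by ELISA. IC50 is the concentration reducing IL-1b by 50%.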
As to `CC(C)[C@H](NC(=O)OCc1ccccc1)C(=O)N[C@@H](C)C(=O)N[C@@H](CC(=O)O)C(=O)COC(=O)CC(c1ccccc1)c1ccccc1`, the IC50 worked out at 4300 nM.

On to `COC(=O)C[C@H]1CCC[C@H]2CC(=O)N(OCC(=O)[C@H](CC(=O)O)NC(=O)[C@H](C)NC(=O)[C@@H](NC(=O)OCc3ccccc3)C(C)C)[C@@H]12`, for which the midpoint of inhibition, the IC50, lay at 4800 nM.

Take `CC(C)[C@H](NC(=O)OCc1ccccc1)C(=O)N[C@@H](C)C(=O)N[C@@H](CC(=O)O)C(=O)COC(=O)Cc1cccc2ccccc12`: 600 nM corresponded to half-maximal inhibition (IC50).

Turning to `CC(C)[C@H](NC(=O)OCc1ccccc1)C(=O)N[C@@H](C)C(=O)N[C@@H](CC(=O)O)C(=O)CON1C(=O)C[C@@H]2CCCC[C@@H]21`, half-maximal inhibition (IC50) was put at 2400 nM.

As to `CC(C)[C@H](NC(=O)OCc1ccccc1)C(=O)N[C@@H](C)C(=O)N[C@@H](CC(=O)O)C(=O)COC(=O)C(Cc1ccccc1)Cc1ccccc1`, the half-maximal inhibitory concentration (IC50) was 1400 nM.

As for `CC(C)[C@H](NC(=O)OCc1ccccc1)C(=O)N[C@@H](C)C(=O)N[C@@H](CC(=O)O)C(=O)CON1C(=O)Cc2ccccc21`, the IC50 came out at 3000 nM.

Turning to `CC(C)[C@H](NC(=O)OCc1ccccc1)C(=O)N[C@@H](C)C(=O)N[C@@H](CC(=O)O)C(=O)CCCCCc1ccccc1`, the midpoint of inhibition, the IC50, lay at 4900 nM.

Compound `CC(=O)N[C@@H](Cc1ccc(O)cc1)C(=O)N[C@H](C(=O)N[C@@H](C)C(=O)N[C@@H](CC(=O)O)C(=O)CCCCCc1ccccc1)C(C)C` registered an IC50 of 900 nM.
